From publication PMC7880549 (Bioorganic & medicinal chemistry, 2020)

Columns and labels:
[1] = target: T1, UCHL5 (Homo sapiens, UniProt Q9Y5K5); assay: in vitro DUB assay with purified UCHL5 and Ub-rhodamine 110; assay type: biochemical
T1 sequence (Q9Y5K5 1-329): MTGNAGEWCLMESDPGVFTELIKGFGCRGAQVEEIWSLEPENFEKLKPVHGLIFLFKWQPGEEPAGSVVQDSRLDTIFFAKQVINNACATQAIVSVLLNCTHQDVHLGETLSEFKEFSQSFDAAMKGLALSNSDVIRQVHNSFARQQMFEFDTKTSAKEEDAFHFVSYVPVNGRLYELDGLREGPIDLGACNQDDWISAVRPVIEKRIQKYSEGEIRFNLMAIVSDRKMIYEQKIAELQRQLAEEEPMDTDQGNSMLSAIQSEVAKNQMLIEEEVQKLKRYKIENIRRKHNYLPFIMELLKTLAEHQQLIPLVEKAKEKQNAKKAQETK

[2] = target: T1, UCHL5; assay type: biochemical; settings: MDA-MB-231 lysate pre-incubated 30 min, Ub-VS 1 μM
Method in brief: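 Lysate (20 μg protein) was pre-incubated with test compound at RT, then Ub-VS was added for 11 min at RT. After SDS quench and 12% SDS-PAGE, blots were probed for UCHL5 band shift and β-actin. Two independent experiments were run.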

improved potency versus TAB1 ([1]; TAB2 vs TAB1) | concentrations inhibiting UCHL5/Ub-VS conjugation [2] [µM] | improvement of IC50 compared to TA ([1]; TAA1 vs TA) | SMILES
ca. 2.5 fold | 25 to 50 |  | Nc1ccc(-c2cn(Cc3cc(C(=O)O)cc(-c4cccc(C(=O)O)c4)c3)nn2)cc1 [TAB2]
 |  | ca. 33 fold | CC(C(=O)O)c1ccc(C(=O)c2cccc(-c3ccccc3C(=O)O)c2)s1 (stereo not drawn) [TAA1]
